Reference: ChEMBL document CHEMBL1143425, “Paradoxical growth effect of caspofungin observed on biofilms and planktonic cells of five different Candida species” (2007)
In brackets after ≈: the same amount, converted by molar mass. Activity calls are given as the source filed them.

Tests used:
[1] = system: Candida tropicalis; assay: Antimicrobial activity against Candida tropicalis BR-A8 grown as planktonic cell after 48 hrs by XTT reduction assay; format: functional
Outline: (§1)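 Planktonic broth microdilution followed CLSI M27-A2, with caspofungin dissolved in water. After 48 h, XTT-menadione was added to the wells and plates were kept 1 h at 35°C in the dark. Plates were then centrifuged and supernatant A490 was read. MIC was the lowest concentration giving a 50% decrease in metabolic activity versus drug-free control. Paradoxical growth was defined as ≥20% of control activity above the MIC.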

[2] = system: Candida parapsilosis; assay: Antimicrobial activity against Candida parapsilosis BR-A29 grown as planktonic cell after 48 hrs by XTT reduction assay; format: functional; conditions: Lodderomyces parapsilosis; outline: as §1
[3] = system: Candida parapsilosis; assay: Antimicrobial activity against Candida parapsilosis BR-A30 grown as planktonic cell after 48 hrs by XTT reduction assay; format: functional; conditions: Lodderomyces parapsilosis; outline: as §1
[4] = system: Candida orthopsilosis; assay: Antimicrobial activity against Candida orthopsilosis BR-A35 grown as planktonic cell after 48 hrs by XTT reduction assay; format: functional; conditions: Lodderomyces orthopsilosis
Outline: (§2)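 Planktonic cells were tested by CLSI M27-A2 broth microdilution with caspofungin in water, incubated 48 h. XTT-menadione was added to each well, plates were held 1 h at 35°C in the dark and centrifuged, and supernatant absorbance was read at 490 nm. MIC was defined as 50% decrease in metabolic activity versus drug-free control. PG was defined as ≥20% of control activity at concentrations above MIC.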

[5] = system: Candida metapsilosis; assay: Antimicrobial activity against Candida metapsilosis BR-A40 grown as planktonic cell assessed as paradoxical growth after 48 hrs by XTT reduction assay; format: functional, organism-based; outline: as §2
[6] = system: Candida metapsilosis; assay: Antimicrobial activity against Candida metapsilosis BR-A43 grown as planktonic cell after 48 hrs by XTT reduction assay; format: functional; conditions: Lodderomyces metapsilosis; outline: as §2
[7] = system: Candida parapsilosis; assay: Antimicrobial activity against Candida parapsilosis 22019 grown as planktonic cell after 48 hrs by XTT reduction assay; format: functional; conditions: Lodderomyces parapsilosis, 22019, 48 h; outline: as §1
[8] = system: Candida tropicalis; assay: Antimicrobial activity against Candida tropicalis BR-A9 grown as planktonic cell assessed as concentration producing paradoxical growth after 48 hrs by XTT reduction assay; format: functional
Outline: (§3)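 Planktonic broth microdilution followed CLSI M27-A2, with caspofungin dissolved in water. After 48 h, XTT-menadione was added to each well and plates were incubated 1 h at 35°C in the dark. Cells were pelleted by centrifugation and the supernatant was read at 490 nm. MIC was the lowest concentration giving a 50% drop in metabolic activity versus the drug-free control. PG was ≥20% of drug-free activity above the MIC.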

[9] = system: Candida parapsilosis; assay: Antimicrobial activity against Candida parapsilosis BR-A25 grown as planktonic cell assessed as concentration producing paradoxical growth after 48 hrs by XTT reduction assay; format: functional; outline: as §3
[10] = system: Candida orthopsilosis; assay: Antimicrobial activity against Candida orthopsilosis BR-A35 grown as planktonic cell assessed as paradoxical growth after 48 hrs by XTT reduction assay; format: functional, organism-based; outline: as §2
[11] = system: Candida tropicalis; assay: Antimicrobial activity against Candida tropicalis BR-A18 grown as biofilm after 48 hrs by XTT reduction assay; format: functional
Outline: (§4)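 Clinical isolates were grown overnight (18 h, 35°C, 120 rpm) in RPMI 1640 with MOPS, pH 7.0, then washed and set to ~1 × 10^7 cells/ml. Cells attached for 1.5 h at 37°C, 75 rpm, then biofilms grew 24 h. Caspofungin was given as doubling dilutions of 2–1,024 μg/ml for 48 h at 35°C, 75 rpm. Read-out was XTT-menadione in PBS, 1 h at 35°C in the dark, A490, cell-free blank subtracted. MIC was a 50% drop in activity versus drug-free; PG was >50% of control above MIC. Run in duplicate.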

[12] = system: Candida parapsilosis; assay: Antimicrobial activity against Candida parapsilosis BR-A25 grown as biofilm after 48 hrs by XTT reduction assay; format: functional; conditions: Lodderomyces parapsilosis
Outline: (§5)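 Isolates were grown on Sabouraud agar (30°C, 24 h), then overnight in RPMI 1640 with MOPS, pH 7.0, at 35°C with shaking. Cells were washed and set to ~1 × 10^7 cells/ml, attached 1.5 h at 37°C, and grown 24 h. Biofilms were then exposed to caspofungin in 10 twofold dilutions (2–1,024 μg/ml) for 48 h at 35°C with shaking. Read-out was XTT-menadione, 1 h, 35°C, dark, A490, cell-free blank subtracted. MIC was the 50% drop in activity versus drug-free control. Tested in duplicate.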

[13] = system: Candida parapsilosis; assay: Antimicrobial activity against Candida parapsilosis BR-A30 grown as biofilm after 48 hrs by XTT reduction assay; format: functional; conditions: Lodderomyces parapsilosis; outline: as §4
[14] = system: Candida orthopsilosis; assay: Antimicrobial activity against Candida orthopsilosis BR-A32 grown as biofilm after 48 hrs by XTT reduction assay; format: functional; conditions: Lodderomyces orthopsilosis; outline: as §5
[15] = system: Candida orthopsilosis; assay: Antimicrobial activity against Candida orthopsilosis BR-A34 grown as biofilm after 48 hrs by XTT reduction assay; format: functional; conditions: Lodderomyces orthopsilosis; outline: as §5
[16] = system: Candida orthopsilosis; assay: Antimicrobial activity against Candida orthopsilosis BR-A35 grown as biofilm after 48 hrs by XTT reduction assay; format: functional; conditions: Lodderomyces orthopsilosis; outline: as §5
[17] = system: Candida orthopsilosis; assay: Antimicrobial activity against Candida orthopsilosis BR-A39 grown as biofilm after 48 hrs by XTT reduction assay; format: functional; conditions: Lodderomyces orthopsilosis; outline: as §5
[18] = system: Candida metapsilosis; assay: Antimicrobial activity against Candida metapsilosis BR-A44 grown as biofilm after 48 hrs by XTT reduction assay; format: functional; conditions: Lodderomyces metapsilosis
Outline: (§6)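 Sabouraud-grown cells were shaken overnight (18 h, 120 rpm, 35°C) in RPMI 1640 with MOPS at pH 7.0, then washed and set at ~1 × 10^7 cells/ml. Attachment lasted 1.5 h at 37°C, and growth ran 24 h before challenge. Caspofungin was added in RPMI at 2–1,024 μg/ml (10 doublings) for 48 h at 35°C with shaking. XTT-menadione was read at 490 nm after 1 h at 35°C in the dark, with blank wells subtracted. MIC was taken as 50% reduction versus drug-free wells, and PG as >50% of control above MIC. Assays were run in duplicate.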

[19] = system: Candida parapsilosis; assay: Antimicrobial activity against Candida parapsilosis BR-A26 grown as biofilm assessed as paradoxical growth after 48 hrs by XTT reduction assay; format: functional, organism-based; outline: as §4
[20] = system: Candida parapsilosis; assay: Antimicrobial activity against Candida parapsilosis BR-A28 grown as biofilm assessed as concentration producing paradoxical growth after 48 hrs by XTT reduction assay; format: functional; outline: as §4
[21] = system: Candida parapsilosis; assay: Antimicrobial activity against Candida parapsilosis BR-A29 grown as biofilm assessed as concentration producing paradoxical growth after 48 hrs by XTT reduction assay; format: functional; outline: as §4
[22] = system: Candida parapsilosis; assay: Antimicrobial activity against Candida parapsilosis BR-A31 grown as biofilm assessed as concentration producing paradoxical growth after 48 hrs by XTT reduction assay; format: functional; outline: as §4
[23] = system: Candida orthopsilosis; assay: Antimicrobial activity against Candida orthopsilosis BR-A35 grown as biofilm assessed as concentration producing paradoxical growth after 48 hrs by XTT reduction assay; format: functional; outline: as §6
[24] = system: Candida orthopsilosis; assay: Antimicrobial activity against Candida orthopsilosis BR-A37 grown as biofilm assessed as concentration producing paradoxical growth after 48 hrs by XTT reduction assay; format: functional; outline: as §6
[25] = system: Candida metapsilosis; assay: Antimicrobial activity against Candida metapsilosis BR-A44 grown as biofilm assessed as concentration producing paradoxical growth after 48 hrs by XTT reduction assay; format: functional; outline: as §6
[26] = system: Candida albicans; assay: Effect on morphology in Candida albicans grown as biofilm assessed as inhibition of hyphae and pseudohyphae at 32 ug/ml after 48 hrs; format: functional, organism-based
Outline: (§7)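 Biofilms formed in RPMI 1640 wells were exposed to caspofungin for 48 h and compared with drug-free control wells. Wells were examined in the plate under an inverted light microscope at ×200 and photographed.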

[27] = system: Candida metapsilosis; assay: Effect on morphology in Candida metapsilosis grown as biofilm assessed as rounding and clumping at 16 ug/ml after 48 hrs; format: functional, organism-based; outline: as §7

Compound `CC[C@H](C)C[C@H](C)CCCCCCCCC(=O)N[C@H]1C[C@@H](O)[C@@H](NCCN)NC(=O)[C@@H]2[C@@H](O)CCN2C(=O)[C@H]([C@H](O)CCN)NC(=O)[C@H]([C@H](O)[C@@H](O)c2ccc(O)cc2)NC(=O)[C@@H]2C[C@@H](O)CN2C(=O)[C@H]([C@@H](C)O)NC1=O` [CASPOFUNGIN] has an MIC [1] of 1 µg/mL (≈ 0.915 µM), an MIC [2] of 2 µg/mL (≈ 1.83 µM) and an MIC [3] of 2 µg/mL (≈ 1.83 µM). For the same compound, the MIC [4] was 1 µg/mL (≈ 0.915 µM), the Activity [5] was “inactive” and the MIC [6] was 2 µg/mL (≈ 1.83 µM). For the same compound, the MIC [7] was 2 µg/mL (≈ 1.83 µM), the Activity [8] was 8 µg/mL and the Activity [9] was 32 µg/mL. For the same compound, the Activity [10] was “inactive”, the MIC [11] was 128 µg/mL (≈ 117 µM) and the MIC [12] was 2 µg/mL (≈ 1.83 µM). The MIC [13] was 256 µg/mL (≈ 234 µM), the MIC [14] was 2 µg/mL (≈ 1.83 µM) and the MIC [15] was 2 µg/mL (≈ 1.83 µM). For the same compound, the MIC [16] was 2 µg/mL (≈ 1.83 µM), the MIC [17] was 2 µg/mL (≈ 1.83 µM) and the MIC [18] was 2 µg/mL (≈ 1.83 µM). For the same compound, the Activity [19] was “Active”, the Activity [20] was 16 µg/mL and the Activity [21] was 16 µg/mL. For the same compound, the Activity [22] was 32 µg/mL, the Activity [23] was 16 µg/mL and the Activity [24] was 32 µg/mL. The Activity [25] was 16 µg/mL, the Activity [26] was “Active” and the Activity [27] was “Active”.
